In ChEMBL document CHEMBL4689842, “EUbOPEN Chemogenomics Library wave 1” (2021):
Several values for one entry are separate records, joined by “and”; a condition that tells them apart may be missing. Equal values may be shown once.

Tested on: Fibroblast
Experiment: Multiplex assay against human fibroblast
Assay type: toxicity, cell-based
Summary of the method: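 Cells stained live at seeding with Hoechst33342, BioTracker Green Microtubule Cytoskeleton Dye, MitoTracker Red and Annexin V Alexa Fluor 680 were imaged on a CQ1 microscope at 37°C and 5% CO2 after compound addition. Their classification by CellPathfinder machine-learning gating ran from Hoechst high-intensity objects versus normal cells, to healthy, pyknosed or fragmented nuclei among normal cells, to mitotic or apoptotic among pyknosed cells. Tubulin, mitochondrial-mass and membrane-permeability phenotypes are per cents of healthy-nucleus cells.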

[1] = 12 h, 1 µM, compound concentration 1 uM, replicate 1
[2] = 12 h, 1 µM, compound concentration 1 uM, replicate 2
[3] = 12 h, 10 µM, compound concentration 10 uM, replicate 1
[4] = 12 h, 10 µM, compound concentration 10 uM, replicate 2
[5] = 24 h, 1 µM, compound concentration 1 uM, replicate 1
[6] = 24 h, 1 µM, compound concentration 1 uM, replicate 2
[7] = 24 h, 10 µM, compound concentration 10 uM, replicate 1
[8] = 24 h, 10 µM, compound concentration 10 uM, replicate 2
[9] = 48 h, 10 µM, compound concentration 10 uM, replicate 1
[10] = 48 h, 10 µM, compound concentration 10 uM, replicate 2

SMILES: c1ccc(-c2oc3ncnc(NC[C@@H]4CCCO4)c3c2-c2ccccc2)cc1
- Population Apoptotic (%) [1]: 77% and 68%
- Population Fragmented Nuclei (%) [1]: 30% and 24%
- Population Healthy Nuclei (%) [1]: 49% and 53%
- Population Hoechst High Intensity Objects (%) [1]: 11% and 13%
- Population Membrane Permeable-Phenotype (%) [1]: 22% and 42%
- Population Mitochondria Different-Phenotype (%) [1]: 7% and 16%
- Population Mitotic Cells (%) [1]: 22% and 31%
- Population Normal (%) [1]: 88% and 86%
- Population Pyknosed Nuclei (%) [1]: 20% and 21%
- Total Cell Count [1]: 123 and 267
- Population Apoptotic (%) [2]: 50% and 25%
- Population Fragmented Nuclei (%) [2]: 35% and 48%
- Population Healthy Nuclei (%) [2]: 40% and 37%
- Population Hoechst High Intensity Objects (%) [2]: 35% and 44%
- Population Membrane Permeable-Phenotype (%) [2]: 29% and 27%
- Population Mitochondria Different-Phenotype (%) [2]: 11% and 18%
- Population Mitotic Cells (%) [2]: 50% and 75%
- Population Normal (%) [2]: 64% and 55%
- Population Pyknosed Nuclei (%) [2]: 23% and 13%
- Population Tubulin-Different-Phenotype (%) [2]: 47% and 100%
- Total Cell Count [2]: 65 and 52
- Population Apoptotic (%) [3]: 53%
- Population Fragmented Nuclei (%) [3]: 20%
- Population Healthy Nuclei (%) [3]: 41%
- Population Hoechst High Intensity Objects (%) [3]: 20%
- Population Membrane Permeable-Phenotype (%) [3]: 21%
- Population Mitochondria Different-Phenotype (%) [3]: 42%
- Population Mitotic Cells (%) [3]: 46%
- Population Normal (%) [3]: 79%
- Population Pyknosed Nuclei (%) [3]: 37%
- Population Tubulin-Different-Phenotype (%) [3]: 84%
- Total Cell Count [3]: 99
- Population Apoptotic (%) [4]: 87%
- Population Fragmented Nuclei (%) [4]: 14%
- Population Healthy Nuclei (%) [4]: 71%
- Population Hoechst High Intensity Objects (%) [4]: 6%
- Population Membrane Permeable-Phenotype (%) [4]: 34%
- Population Mitochondria Different-Phenotype (%) [4]: 56%
- Population Mitotic Cells (%) [4]: 12%
- Population Normal (%) [4]: 93%
- Population Pyknosed Nuclei (%) [4]: 14%
- Population Tubulin-Different-Phenotype (%) [4]: 95%
- Total Cell Count [4]: 61
- Population Apoptotic (%) [5]: 65% and 78%
- Population Fragmented Nuclei (%) [5]: 19% and 29%
- Population Healthy Nuclei (%) [5]: 59% and 57%
- Population Hoechst High Intensity Objects (%) [5]: 18% and 12%
- Population Membrane Permeable-Phenotype (%) [5]: 17% and 16%
- Population Mitotic Cells (%) [5]: 34% and 21%
- Population Normal (%) [5]: 81% and 87%
- Population Pyknosed Nuclei (%) [5]: 21% and 13%
- Total Cell Count [5]: 254 and 121
- Population Apoptotic (%) [6]: 70% and 83%
- Population Fragmented Nuclei (%) [6]: 43% and 66%
- Population Healthy Nuclei (%) [6]: 34% and 17%
- Population Hoechst High Intensity Objects (%) [6]: 33% and 36%
- Population Membrane Permeable-Phenotype (%) [6]: 13% and 28%
- Population Mitotic Cells (%) [6]: 30% and 16%
- Population Normal (%) [6]: 66% and 63%
- Population Pyknosed Nuclei (%) [6]: 22% and 15%
- Population Tubulin-Different-Phenotype (%) [6]: 66% and 100%
- Total Cell Count [6]: 66 and 61
- Population Apoptotic (%) [7]: 76%
- Population Fragmented Nuclei (%) [7]: 43%
- Population Healthy Nuclei (%) [7]: 39%
- Population Hoechst High Intensity Objects (%) [7]: 25%
- Population Membrane Permeable-Phenotype (%) [7]: 13%
- Population Mitochondria Different-Phenotype (%) [7]: 51%
- Population Mitotic Cells (%) [7]: 23%
- Population Normal (%) [7]: 74%
- Population Pyknosed Nuclei (%) [7]: 17%
- Population Tubulin-Different-Phenotype (%) [7]: 82%
- Total Cell Count [7]: 99
- Population Apoptotic (%) [8]: 100%
- Population Fragmented Nuclei (%) [8]: 14%
- Population Healthy Nuclei (%) [8]: 68%
- Population Hoechst High Intensity Objects (%) [8]: 10%
- Population Membrane Permeable-Phenotype (%) [8]: 21%
- Population Mitochondria Different-Phenotype (%) [8]: 56%
- Population Mitotic Cells (%) [8]: 0%
- Population Normal (%) [8]: 90%
- Population Pyknosed Nuclei (%) [8]: 16%
- Population Tubulin-Different-Phenotype (%) [8]: 81%
- Total Cell Count [8]: 60
- Population Apoptotic (%) [9]: 60%
- Population Fragmented Nuclei (%) [9]: 36%
- Population Healthy Nuclei (%) [9]: 51%
- Population Hoechst High Intensity Objects (%) [9]: 14%
- Population Membrane Permeable-Phenotype (%) [9]: 13%
- Population Mitochondria Different-Phenotype (%) [9]: 55%
- Population Mitotic Cells (%) [9]: 40%
- Population Normal (%) [9]: 85%
- Population Pyknosed Nuclei (%) [9]: 11%
- Population Tubulin-Different-Phenotype (%) [9]: 95%
- Total Cell Count [9]: 98
- Population Apoptotic (%) [10]: 0%
- Population Fragmented Nuclei (%) [10]: 40%
- Population Healthy Nuclei (%) [10]: 59%
- Population Hoechst High Intensity Objects (%) [10]: 10%
- Population Membrane Permeable-Phenotype (%) [10]: 16%
- Population Mitochondria Different-Phenotype (%) [10]: 42%
- Population Mitotic Cells (%) [10]: 0%
- Population Normal (%) [10]: 89%
- Population Pyknosed Nuclei (%) [10]: 0%
- Population Tubulin-Different-Phenotype (%) [10]: 96%
- Total Cell Count [10]: 105
